SR-BI uptake up = enhances SR-BI lipid uptake from DiI-HDL; CHO ldlA[mSR-BI] cells, DiI-HDL uptake fluorescence, 3 h; 100 = double the neutral-control signal; activation, % at 12.5 µM; 320,000 compounds, 0.096% hits; AID 504775;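 active = mean replicate activation of at least 60% and every replicate at or above 60%; inconclusive = mean or all-replicate condition met, but not both; inactive = mean below 60% and not all replicates reaching 60%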;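 note: 0% = median plate neutral-control signal and 100% = twice that signal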
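material = CHO ldlA[mSR-BI] cells | medium = Ham's F12 with 0.5% BSA, HEPES 25 mM, pH 7.4 | reagent = fluorescent DiI-HDL, 10 µg/mL final | compound dosing = single-point compound dose | incubation = 3 h, 37 °C | measured by = bottom-read fluorescence, 550/595 nm | measure = HDL uptake via cellular fluorescence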
Vif imaging = HIV Vif inhibition. HEK293T cells, Vif self-association by quenched fluorescence, imaging, 24 h. inhibition, % at 7.49 µM. 340,000 compounds, 0.35% hits. AID 602346; in the data active = inhibition above about 50%, passing the limit was not always enough; inconclusive = no clear call, values can overlap the other calls; inactive = below about 31%
SR-BI DiI inh = blocks mouse SR-BI lipid uptake from DiI-HDL | Q61009 | ldlA[mSR-BI] CHO cells, DiI-HDL uptake fluorescence, 3 h | inhibition, % at 12.5 µM | 320,000 compounds, 0.96% hits | AID 488896;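 active = mean replicate inhibition of at least 70% and a set share of replicates each scoring 70 or more; inconclusive = meets just one of the two criteria; inactive = fails both criteria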;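 note: 0% = median of neutral control wells and 100% = median of positive control wells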
Target sequence (Q61009 whole entry, looked up): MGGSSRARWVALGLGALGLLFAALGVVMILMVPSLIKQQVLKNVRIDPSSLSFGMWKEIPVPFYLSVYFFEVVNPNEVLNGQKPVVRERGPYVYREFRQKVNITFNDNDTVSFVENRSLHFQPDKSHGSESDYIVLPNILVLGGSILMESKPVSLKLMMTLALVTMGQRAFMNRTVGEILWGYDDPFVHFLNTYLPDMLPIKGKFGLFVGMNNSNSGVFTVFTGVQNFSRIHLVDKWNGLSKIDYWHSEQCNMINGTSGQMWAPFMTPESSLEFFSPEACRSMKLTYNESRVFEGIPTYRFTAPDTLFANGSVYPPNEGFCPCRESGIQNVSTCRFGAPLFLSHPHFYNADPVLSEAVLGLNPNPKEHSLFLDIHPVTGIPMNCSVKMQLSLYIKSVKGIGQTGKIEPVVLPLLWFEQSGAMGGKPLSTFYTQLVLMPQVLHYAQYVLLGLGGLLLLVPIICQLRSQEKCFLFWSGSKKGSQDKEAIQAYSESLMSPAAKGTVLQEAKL
C2C12 statin = suppression of simvastatin myotoxicity; C2C12 myotubes + simvastatin, ATP luminescence, 48 h; scaled: DMSO 0, geranylgeraniol control 100; rescue of ATP level, % at 7.49 µM; 330,000 compounds, 0.78% hits; AID 602340;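 active = mean ATP rescue above about 67%, or every replicate alone reaching that limit, limit read from the data, passing the limit was not always enough; inconclusive = no clear call, values can overlap the other calls; inactive = mean under the limit and some replicate under it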;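 note: myotubes were challenged with 10 µM simvastatin during compound exposure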
The depositor's hits bear a star. An excerpt weighted towards active compounds, which were near 1.7% of everything screened.

What do the screens show for `COc1ccc(/C=N\NC(=O)c2cc(O)c(O)c(O)c2)cc1COc1ccc(C(=O)OCC(C)C)cc1`?
SR-BI uptake up: -79; Vif imaging: -4; SR-BI DiI inh: 79*; C2C12 statin: -4

What do the screens show for `Cc1nn(-c2ccccc2)c(N2CCCC2)c1/C=N/NC(=O)c1cc(-c2cccnc2)nc2ccccc12`?
SR-BI uptake up: -89; Vif imaging: -1; SR-BI DiI inh: 89*

What do the screens show for `CCOc1ccccc1-c1c2cc(O)c(=O)cc-2oc2cc(O)c(O)cc12`?
SR-BI uptake up: -73; Vif imaging: -2; SR-BI DiI inh: 73*

What do the screens show for `CCOC(=O)Nc1ccc2c(c1)C(=NNC(N)=S)c1ccccc1-2`?
SR-BI uptake up: -83; Vif imaging: -9; SR-BI DiI inh: 83*; C2C12 statin: -22

How did COc1cccc(C(CC(=O)NCC2CCCO2)NS(=O)(=O)c2ccc(C)cc2)c1OC (configuration not stated) do in these assays?
SR-BI uptake up: 23; Vif imaging: -3; SR-BI DiI inh: -23

What do the screens show for `c1ccc(Nc2ccc3c4c(cccc24)CC3)cc1`?
SR-BI uptake up: 5; Vif imaging: 111*; SR-BI DiI inh: -5; C2C12 statin: -2

What do the screens show for `CCOC(=O)C1CCN(CC(O)COCc2ccc3c(c2)OCO3)CC1` (configuration not stated)?
SR-BI uptake up: 10; Vif imaging: -2; SR-BI DiI inh: -10

Results for C[C@H]1CN([C@@H](C)CO)C(=O)Cc2cc(NC(=O)Nc3ccc4c(c3)OCO4)ccc2O[C@H]1CN(C)Cc1ccc(-c2ccccc2)cc1 ?
C2C12 statin: 12

What do the screens show for `CCOc1ccccc1NC(=O)C1CCCN(S(=O)(=O)c2ccc(OC)c(C)c2)C1` (configuration not stated)?
SR-BI uptake up: -5; Vif imaging: -1; SR-BI DiI inh: 5; C2C12 statin: 122*

What do the screens show for `COc1ccc(C(=O)Nc2cc(OC)c(Cl)cc2OC)cc1`?
SR-BI uptake up: -57; Vif imaging: 3; SR-BI DiI inh: 57

How did O=C(NC1CCCCC1)[C@@H]1[C@@H](CO)[C@@H]2Cn3c(cccc3=O)[C@@H]2N1CC1CCOCC1 do in these assays?
C2C12 statin: -7

Results for CCn1c(C)nc2cc(C(=O)N/N=C(\C)c3ccc(OC)cc3O)ccc21 ?
SR-BI uptake up: -88; Vif imaging: 8; SR-BI DiI inh: 88*

What do the screens show for `CCSc1nc2cc(OC)c(OC)cc2c(=O)n1CCc1ccccc1`?
SR-BI uptake up: -71; Vif imaging: -5; SR-BI DiI inh: 71*; C2C12 statin: -46

What do the screens show for `Cc1nn(-c2ccc(N3CCCCC3)nn2)c(C)c1CCC(=O)Nc1cc(F)ccc1F`?
SR-BI uptake up: -72; Vif imaging: -9; SR-BI DiI inh: 72*; C2C12 statin: 9

Results for C[C@H]1CN([C@@H](C)CO)C(=O)c2cccc(NC(=O)c3ccc(-c4nccs4)cc3)c2O[C@@H]1CN(C)S(=O)(=O)c1ccc(Cl)cc1 ?
C2C12 statin: 17

Results for COc1ccc(/C=N/n2cncn2)cc1Cn1cc([N+](=O)[O-])cn1 ?
Vif imaging: 14

Results for C[C@@H]1CN([C@@H](C)CO)C(=O)Cc2cc(NC(=O)CCCCCC(=O)Nc3ccccc3N)ccc2O[C@@H]1CN(C)Cc1ccc(C(F)(F)F)cc1 ?
C2C12 statin: -17

How did CC(C(=O)O)n1c(C(F)(F)F)nc2ccccc21 (configuration not stated) do in these assays?
SR-BI uptake up: -14; SR-BI DiI inh: 14; C2C12 statin: 132*

What do the screens show for `CC(=O)Nc1ccc(NC(=O)c2cc(=O)c3cc(C)c(C)cc3o2)cc1`?
SR-BI uptake up: -72; Vif imaging: -5; SR-BI DiI inh: 72*; C2C12 statin: -7

Results for NC(=O)C1CCN(C(=O)c2ccccc2CCc2ccccc2)CC1 ?
SR-BI uptake up: -2; Vif imaging: -1; SR-BI DiI inh: 2; C2C12 statin: 2

How did C[C@H](CO)N1C[C@H](C)[C@@H](CN(C)C(=O)Cc2ccccn2)Oc2ncc(C#C[C@@H](C)O)cc2C1=O do in these assays?
C2C12 statin: -5

How did Cc1cc(=O)[nH]c(Nc2c(C)n(C)n(-c3ccccc3)c2=O)n1 do in these assays?
SR-BI uptake up: 0; Vif imaging: 18; SR-BI DiI inh: 0; C2C12 statin: 124*

What do the screens show for `COc1ccc(NC(=O)CN2c3cccc4cccc(c34)S2(=O)=O)cc1`?
SR-BI uptake up: -12; Vif imaging: -3; SR-BI DiI inh: 12; C2C12 statin: 99*

Results for COC(=O)C1=C(N)OC2=C(C(=O)CC(C)(C)C2)C1c1cccs1 (configuration not stated) ?
SR-BI uptake up: 822*; Vif imaging: 1; SR-BI DiI inh: inactive; C2C12 statin: 16

Results for Cc1ccc(NC(=O)C2CCCN(S(=O)(=O)c3cnc[nH]3)C2)cc1C (configuration not stated) ?
SR-BI uptake up: -19; Vif imaging: 28; SR-BI DiI inh: 19; C2C12 statin: -4

How did COC(=O)c1cn(CC(=O)N2C(C)CCCC2C)c2ccccc12 (configuration not stated) do in these assays?
SR-BI uptake up: 8; Vif imaging: -1; SR-BI DiI inh: -8; C2C12 statin: 105*

How did O=S(=O)(Nc1nc2ccccc2nc1Nc1ccc(N2CCOCC2)cc1)c1cc(Cl)ccc1Cl do in these assays?
SR-BI uptake up: -73; Vif imaging: -7; SR-BI DiI inh: 73*

Results for O=C(Cc1ccc(Cl)cc1)N1CCc2ccccc2C1 ?
SR-BI uptake up: 449*; Vif imaging: -1; SR-BI DiI inh: -449; C2C12 statin: 5

What do the screens show for `CCOc1ccccc1NC(=O)C1CCCN1C(=O)c1cccs1` (configuration not stated)?
SR-BI uptake up: 87*; SR-BI DiI inh: -87; C2C12 statin: 6

What do the screens show for `COc1ccc(NC(=O)c2cc(-c3cccnc3)nc3ccc(C)cc23)cc1OC`?
SR-BI uptake up: -64; Vif imaging: 2; SR-BI DiI inh: 64; C2C12 statin: -5

Results for CCOc1ccc(/C=C2/Sc3ccc(C(=O)NCC4CCCO4)cc3N(C)C2=O)cc1OC (configuration not stated) ?
SR-BI uptake up: -53; Vif imaging: 8; SR-BI DiI inh: 53; C2C12 statin: -5

Results for COc1cccc(NC(=O)N2C[C@H](O)COC[C@@H]3O[C@@H](CC(=O)NCCCN4CCOCC4)CC[C@H]32)c1 ?
C2C12 statin: -11

How did Cc1ccc(-c2cnc3c(c2)C(=O)N([C@@H](C)CO)C[C@@H](C)[C@@H](CN(C)C(=O)Cc2ccccc2)O3)cc1 do in these assays?
C2C12 statin: 7

Results for O=C(CCl)NC1CCCc2ccccc21 (configuration not stated) ?
SR-BI uptake up: 5; Vif imaging: 3; SR-BI DiI inh: -5

How did O=C(Oc1cccc(/C=N/Nc2nc(N3CCOCC3)nc(N3CCOCC3)n2)c1)c1ccco1 do in these assays?
SR-BI uptake up: 19; Vif imaging: 3; SR-BI DiI inh: -19

How did COc1cccc(OC)c1C(=O)N1CCN(S(=O)(=O)c2ccc(C)cc2)CC1 do in these assays?
SR-BI uptake up: 10; Vif imaging: -6; SR-BI DiI inh: -10; C2C12 statin: 126*

What do the screens show for `CO[C@H]1CN(C)C(=O)c2cc(NS(=O)(=O)c3ccccc3Cl)ccc2OC[C@@H](C)NC[C@H]1C`?
C2C12 statin: 0

Source: PubChem
